Assay results taken from ChEMBL document CHEMBL1649235, “The proteasome inhibitor epoxomicin has potent Plasmodium falciparum gametocytocidal activity” (Antimicrob Agents Chemother, 2009).
Each block holds one compound with its values, some of them ahead of it. The source made the active and inactive calls. No cut-off for these calls is given here.

How the values were obtained:
Plasmodium falciparum [1] = assay: Antimicrobial activity against asexual stage of Plasmodium falciparum 3D7 at 100 uM after 24 hrs by Giemsa staining; assay type: functional, organism-based
Method in brief: (§1)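 3D7 cultures containing asexual stages and gametocytes incubated 24 h with inhibitor at 100 µM or DMSO carrier, at 37°C in a sealed chamber (90% N2, 5% CO2, 5% O2), fed with RPMI 1640, hypoxanthine and 10% human serum. Asexual parasites and gametocytes assessed on Giemsa-stained smears.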

Plasmodium falciparum [2] = assay: Antimicrobial activity against gametocyte stage of Plasmodium falciparum 3D7 at 100 uM after 24 hrs by Giemsa staining; assay type: functional, organism-based; method in brief: as §1
Plasmodium falciparum [3] = assay: Antimicrobial activity against Plasmodium falciparum 3D7 assessed as gametocytes per 1000 RBCs at 100 uM after 2 days by Giemsa staining relative to control; assay type: functional
Method in brief: (§2)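 3D7 cultures holding asexual parasites and gametocytes, gametocytogenesis induced per Ifediba and Vanderberg. Inhibitor at 100 µM or DMSO carrier for 24 h in a sealed chamber (90% N2, 5% CO2, 5% O2) at 37°C. Fed daily with RPMI 1640, hypoxanthine (10 mg liter−1) and 10% human serum. Gametocytes per 1,000 RBCs counted and staged on Giemsa smears 2 days after treatment.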

Plasmodium falciparum [4] = assay: Antimicrobial activity against Plasmodium falciparum 3D7 assessed as stage 2 gametocytes per 1000 RBCs at 100 uM after 2 days by Giemsa staining relative to control; assay type: functional; method in brief: as §2
Plasmodium falciparum [5] = assay: Antimicrobial activity against Plasmodium falciparum 3D7 assessed as stage 4 gametocytes per 1000 RBCs at 100 uM after 2 days by Giemsa staining relative to control; assay type: functional; method in brief: as §2
Plasmodium falciparum [6] = assay: Antimicrobial activity against Plasmodium falciparum 3D7 assessed as stage 3 gametocyte per 1000 RBCs at 100 uM after 5 days by Giemsa staining relative to control; assay type: functional
Method in brief: (§3)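 Gametocyte cultures of strain 3D7, 8 days after setup, exposed 24 h to inhibitor at 100 µM or an equal amount of DMSO. Kept at 37°C under 90% N2/5% CO2/5% O2 and fed daily with RPMI 1640, hypoxanthine and 10% human serum. Gametocytes per 1,000 RBCs scored by stage (II–V) on Giemsa-stained smears.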

Plasmodium falciparum [7] = assay: Antimicrobial activity against Plasmodium falciparum 3D7 assessed as stage 3 gametocytes per 1000 RBCs at 100 uM after 2 days by Giemsa staining relative to control; assay type: functional; method in brief: as §2
Plasmodium falciparum [8] = assay: Antimicrobial activity against asexual stage of Plasmodium falciparum 3D7 assessed as reduction in parasite count at 100 uM after 24 hrs by Giemsa staining; assay type: functional, organism-based; method in brief: as §1
Plasmodium falciparum [9] = assay: Antimicrobial activity against Plasmodium falciparum 3D7 assessed as stage 4 gametocyte per 1000 RBCs at 100 uM after 5 days by Giemsa staining relative to control; assay type: functional; method in brief: as §3
Plasmodium falciparum [10] = assay: Antimicrobial activity against Plasmodium falciparum 3D7 assessed as stage 5 gametocyte per 1000 RBCs at 100 uM after 5 days by Giemsa staining relative to control; assay type: functional; method in brief: as §3
[11] = Cytotoxicity against mouse 3T3 cells assessed as viable cells at 1 uM by MTS assay in presence of 10% fetal calf serum; assay type: cell-based; conditions: 3T3 cells (NIH3T3), read-out: Activity
Method in brief: (§4)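 NIH-3T3 mouse fibroblasts or A549 human lung epithelial cells (1 × 104 to 5 × 10^4 per well) in DMEM with 10% FCS. Viability read by MTS tetrazolium reduction as absorbance.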

[12] = Cytotoxicity against human A549 cells assessed as viable cells at 1 uM by MTS assay in presence of 10% fetal calf serum; assay type: cell-based; conditions: read-out: Activity; method in brief: as §4
Plasmodium falciparum [13] = assay: Antimicrobial activity against gametocyte stage of Plasmodium falciparum 3D7 after 24 hrs; assay type: functional, organism-based; conditions: 3D7, 24 h
Method in brief: (§5)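 Mixed asexual/gametocyte 3D7 cultures (mainly stage II–III gametocytes) exposed 24 h to serial dilutions (10 nM to 1 µM) or DMSO carrier at 37°C under low-oxygen gas. Asexual parasites and gametocytes counted on Giemsa smears and expressed as percent of DMSO control. IC50 calculated from the 24-h time point.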

Plasmodium falciparum [14] = assay: Antimicrobial activity against gametocyte stage of Plasmodium falciparum 3D7 assessed as reduction in parasite count at 1 uM after 24 hrs by Giemsa staining; assay type: functional; design: scale not given: the % may be the effect or the level left; method in brief: as §5
Plasmodium falciparum [15] = assay: Antimicrobial activity against gametocyte stage of Plasmodium falciparum 3D7 assessed as reduction in parasite count at 100 nM after 24 hrs by Giemsa staining; assay type: functional; design: scale not given: the % may be the effect or the level left; method in brief: as §5
Plasmodium falciparum [16] = assay: Antimicrobial activity against asexual stage of Plasmodium falciparum 3D7 assessed as reduction in parasite count at 100 nM after 24 hrs by Giemsa staining; assay type: functional; design: scale not given: the % may be the effect or the level left; method in brief: as §5
Plasmodium falciparum [17] = assay: Antimicrobial activity against asexual stage of Plasmodium falciparum 3D7 after 24 hrs; assay type: functional, organism-based; conditions: 3D7, 24 h; method in brief: as §5
Plasmodium falciparum [18] = assay: Antimicrobial activity against asexual stage of Plasmodium falciparum 3D7 assessed as reduction in parasite count at 1uM after 24 hrs by Giemsa staining; assay type: functional; design: scale not given: the % may be the effect or the level left; method in brief: as §5

SMILES: Cc1ccc(S(=O)(=O)N[C@@H](Cc2ccccc2)C(=O)CCl)cc1 [TPCK]
Activity (Plasmodium falciparum [1]): inactive
Activity (Plasmodium falciparum [2]): inactive
Activity (Plasmodium falciparum [3]): 21%

SMILES: CCOC(=O)[C@H]1O[C@@H]1C(=O)N[C@@H](CC(C)C)C(=O)NCCC(C)C [ALOXISTATIN]
Activity (Plasmodium falciparum [4]): 72%
Activity (Plasmodium falciparum [5]): 10%
Activity (Plasmodium falciparum [6]): 22%
Activity (Plasmodium falciparum [7]): 18%
Activity (Plasmodium falciparum [8]): Active
Activity (Plasmodium falciparum [9]): 68%
Activity (Plasmodium falciparum [10]): 10%

IC50 (Plasmodium falciparum [13]): 54 nM
IC50 (Plasmodium falciparum [17]): 41 nM
SMILES: CC[C@H](C)[C@H](NC(=O)[C@H]([C@@H](C)CC)N(C)C(C)=O)C(=O)N[C@H](C(=O)N[C@@H](CC(C)C)C(=O)[C@@]1(C)CO1)[C@@H](C)O [EPOXOMYCIN]
viability at 1 µM [11]: 80%
viability at 1 µM [12]: 80%
Activity (Plasmodium falciparum [14]): 77%
Activity (Plasmodium falciparum [15]): 77%
Activity (Plasmodium falciparum [16]): 86%
Activity (Plasmodium falciparum [18]): 86%
